Assays:
[1] = test system: Mus musculus; test: Analgesic activity in Swiss albino mouse inflammatory pain model assessed as inhibition of acetic acid-induced writhing at 40 mg/kg, po administered 30 mins prior to acetic acid challenge relative to vehicle-treated control; type: functional
Procedure, shortened: (§1)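 Male Swiss albino mice (23–25 g), standard diet, water ad libitum, 23 ± 1 °C, 12 h light/dark cycle, randomised into groups. Compound or vehicle (suspended in 1% carboxymethylcellulose) given orally 30 min before ip 0.6% acetic acid. Writhes counted starting 5 min after injection. Reported as writhe count and % reduction versus vehicle-treated mice. Mean of 10 mice per group.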

[2] = test system: Mus musculus; test: Analgesic activity in Swiss albino mouse inflammatory pain model assessed as inhibition of acetic acid-induced writhing at 20 mg/kg, po administered 30 mins prior to acetic acid challenge relative to vehicle-treated control; type: functional; procedure, shortened: as §1
[3] = test system: Mus musculus; test: Analgesic activity in Swiss albino mouse inflammatory pain model assessed as inhibition of acetic acid-induced writhing at 5 mg/kg, po administered 30 mins prior to acetic acid challenge relative to vehicle-treated control; type: functional; procedure, shortened: as §1
[4] = target: T1, Prostaglandin G/H synthase 1 (Mus musculus, UniProt P22437); test: Inhibition of COX1 in mouse J774 cells using arachidonic acid as substrate assessed as inhibition of PGE2 production incubated for 15 mins prior to substrate addition measured after 30 mins by radioimmunoassay; type: cell-based
T1 sequence (P22437 whole entry): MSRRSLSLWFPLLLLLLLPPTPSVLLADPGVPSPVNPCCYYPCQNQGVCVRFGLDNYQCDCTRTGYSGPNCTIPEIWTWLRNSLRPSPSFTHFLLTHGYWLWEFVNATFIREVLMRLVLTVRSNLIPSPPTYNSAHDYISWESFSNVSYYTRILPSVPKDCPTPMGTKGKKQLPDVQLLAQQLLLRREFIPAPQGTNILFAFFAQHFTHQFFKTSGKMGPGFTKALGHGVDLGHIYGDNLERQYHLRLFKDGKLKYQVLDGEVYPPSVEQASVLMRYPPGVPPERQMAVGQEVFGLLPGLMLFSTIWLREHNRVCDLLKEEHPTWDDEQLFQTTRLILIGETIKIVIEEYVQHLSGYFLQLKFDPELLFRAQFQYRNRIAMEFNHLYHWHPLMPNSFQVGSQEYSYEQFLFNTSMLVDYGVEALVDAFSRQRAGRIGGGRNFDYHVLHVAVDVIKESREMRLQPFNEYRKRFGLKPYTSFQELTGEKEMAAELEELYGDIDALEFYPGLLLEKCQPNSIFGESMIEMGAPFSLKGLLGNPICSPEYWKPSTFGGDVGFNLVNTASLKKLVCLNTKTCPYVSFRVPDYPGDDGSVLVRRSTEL
Procedure, shortened: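 J774 cells allowed to adhere 2 h at 37 °C, 5% CO2; medium swapped for FBS-free medium just before use. Pre-treatment with compounds (0.01–10 µM) for 15 min, then 30 min at 37 °C with 15 µM arachidonic acid to activate constitutive COX-1. Supernatant PGE2 by RIA; triplicate wells, mean of three experiments as % inhibition vs control; IC50 from sigmoidal variable-slope fit.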

[5] = test system: J774; test: Selectivity index, ratio of IC50 for COX1 in mouse J774 cells to IC50 for COX2 in mouse J774 cells; type: cell-based
[6] = target: T2, Prostaglandin G/H synthase 2 (Mus musculus, UniProt Q05769); test: Inhibition of COX2 in mouse J774 cells assessed as inhibition of LPS-induced PGE2 production by radioimmunoassay; type: cell-based
T2 sequence (Q05769 whole entry): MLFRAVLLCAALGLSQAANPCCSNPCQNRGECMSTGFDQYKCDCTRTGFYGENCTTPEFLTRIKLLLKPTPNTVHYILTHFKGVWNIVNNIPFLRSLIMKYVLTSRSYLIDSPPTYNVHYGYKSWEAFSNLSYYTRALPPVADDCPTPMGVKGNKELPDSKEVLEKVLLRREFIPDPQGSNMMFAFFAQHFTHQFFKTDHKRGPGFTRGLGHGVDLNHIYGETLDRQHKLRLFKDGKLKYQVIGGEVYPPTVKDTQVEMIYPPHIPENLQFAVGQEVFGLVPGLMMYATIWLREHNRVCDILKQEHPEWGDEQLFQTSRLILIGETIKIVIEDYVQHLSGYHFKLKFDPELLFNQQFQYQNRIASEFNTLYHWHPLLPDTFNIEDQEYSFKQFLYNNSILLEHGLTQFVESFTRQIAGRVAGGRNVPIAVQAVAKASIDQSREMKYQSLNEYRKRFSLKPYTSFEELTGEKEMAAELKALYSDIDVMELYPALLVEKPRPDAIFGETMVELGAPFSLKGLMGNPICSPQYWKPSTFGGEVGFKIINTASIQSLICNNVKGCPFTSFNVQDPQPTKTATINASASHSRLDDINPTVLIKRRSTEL

[7] = test system: Mus musculus; test: Analgesic activity in Swiss albino mouse inflammatory pain model assessed as inhibition of acetic acid-induced writhing at 10 mg/kg, po administered 30 mins prior to acetic acid challenge relative to vehicle-treated control; type: functional; procedure, shortened: as §1
[8] = test system: Mus musculus; test: Analgesic activity in Swiss albino mouse inflammatory pain model assessed as inhibition of acetic acid-induced writhing at 1 mg/kg, po administered 30 mins prior to acetic acid challenge relative to vehicle-treated control; type: functional; procedure, shortened: as §1
[9] = target: Prostaglandin G/H synthase 1 (Homo sapiens, UniProt P23219); type: tissue-based, Blood
Sequence of Prostaglandin G/H synthase 1 (Homo sapiens, UniProt P23219) (P23219 whole entry): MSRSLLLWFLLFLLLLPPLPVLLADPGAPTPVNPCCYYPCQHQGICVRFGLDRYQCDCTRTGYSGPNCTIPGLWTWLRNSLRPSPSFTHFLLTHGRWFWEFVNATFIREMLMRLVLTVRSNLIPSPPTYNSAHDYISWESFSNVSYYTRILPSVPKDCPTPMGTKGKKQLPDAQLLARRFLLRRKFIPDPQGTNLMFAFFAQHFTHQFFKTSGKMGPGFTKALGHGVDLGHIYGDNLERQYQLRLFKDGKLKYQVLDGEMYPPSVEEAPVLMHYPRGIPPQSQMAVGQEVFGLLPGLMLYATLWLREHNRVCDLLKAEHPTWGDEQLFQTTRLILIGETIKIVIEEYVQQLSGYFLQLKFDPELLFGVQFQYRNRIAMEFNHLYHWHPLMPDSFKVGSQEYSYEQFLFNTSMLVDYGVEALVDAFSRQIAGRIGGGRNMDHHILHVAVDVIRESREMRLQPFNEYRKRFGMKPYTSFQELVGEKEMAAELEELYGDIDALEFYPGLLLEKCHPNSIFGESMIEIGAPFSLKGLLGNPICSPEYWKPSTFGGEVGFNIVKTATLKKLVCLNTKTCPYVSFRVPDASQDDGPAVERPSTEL

[10] = target: T3, Prostaglandin G/H synthase 2 (Homo sapiens, UniProt P35354); design: species or system Blood
T3 sequence (P35354 whole entry): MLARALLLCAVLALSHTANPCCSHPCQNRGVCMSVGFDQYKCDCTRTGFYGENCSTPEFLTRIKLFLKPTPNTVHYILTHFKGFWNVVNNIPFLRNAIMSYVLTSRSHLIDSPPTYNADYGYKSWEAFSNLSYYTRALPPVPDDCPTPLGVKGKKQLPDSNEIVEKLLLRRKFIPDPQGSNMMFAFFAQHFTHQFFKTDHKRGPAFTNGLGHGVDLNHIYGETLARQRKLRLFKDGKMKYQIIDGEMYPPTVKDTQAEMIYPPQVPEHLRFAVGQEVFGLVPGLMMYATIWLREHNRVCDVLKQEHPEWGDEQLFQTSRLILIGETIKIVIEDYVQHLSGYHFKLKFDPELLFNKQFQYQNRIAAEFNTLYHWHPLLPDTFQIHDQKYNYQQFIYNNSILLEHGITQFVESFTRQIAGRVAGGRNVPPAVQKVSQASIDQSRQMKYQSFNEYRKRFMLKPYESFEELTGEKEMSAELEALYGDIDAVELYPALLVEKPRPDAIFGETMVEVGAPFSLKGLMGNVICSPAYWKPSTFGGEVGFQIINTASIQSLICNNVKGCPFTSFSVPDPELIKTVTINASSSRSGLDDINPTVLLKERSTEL

[11] = organism: Homo sapiens; test: Selectivity ratio of IC50 for platelet COX1 in human whole blood to IC50 for monocyte COX2 in human whole blood; type: tissue-based
[12] = target: T4, Prostaglandin G/H synthase 2 (Mus musculus) (UniProt Q05769); test: Ratio of celecoxib IC50 to compound IC50 for COX2 in mouse J774 cells; type: cell-based
T4 sequence (whole entry): T2 sequence (Q05769 whole entry)
Procedure, shortened: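 The COX-2 IC50 was measured in J774 cells stimulated 24 h with E. coli LPS (10 µg/mL) with or without compound (0.01–10 µM). Supernatant PGE2 by RIA; triplicate wells, mean of three experiments; IC50 from a sigmoidal variable-slope fit. Celecoxib served as the reference for the index.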

| Compound | inhibition in vivo at 40 mg/kg [1] | inhibition in vivo at 20 mg/kg [2] | inhibition in vivo at 5 mg/kg [3] | IC50 [4] | Ratio IC50 [5] | IC50 [6] | inhibition in vivo at 10 mg/kg [7] | inhibition in vivo at 1 mg/kg [8] | IC50 [9] | IC50 [10] | Ratio IC50 [11] | Ratio IC50 [12] |
| --- | --- | --- | --- | --- | --- | --- | --- | --- | --- | --- | --- | --- |
| Cc1c(C=O)cc(-c2ccc(S(C)(=O)=O)cc2)n1-c1ccc(F)cc1 | 31% | 30% | 5% | > 10 µM | – | – | – | – | – | – | – | – |
| Cc1c(C=O)cc(-c2ccc(S(C)(=O)=O)cc2)n1-c1ccccc1 | 30% | 32% | – | > 10 µM | > 294 | 0.034 µM | 23% | – | – | – | – | – |
| Cc1c(C=O)cc(-c2ccc(S(C)(=O)=O)cc2)n1-c1ccc(F)c(F)c1 | 60% | 52% | 50% | > 10 µM | > 143 | 0.07 µM | 53% | 36% | 71.4 µM | 14.8 µM | 4.8 | – |
| Cc1c(C#N)cc(-c2ccc(S(C)(=O)=O)cc2)n1-c1cccc(F)c1 | 38% | 33% | 21% | > 10 µM | > 769 | 0.013 µM | 28% | – | 50.5 µM | 1.3 µM | 38.8 | – |
| Cc1ccc(-c2cc(C(F)(F)F)nn2-c2ccc(S(N)(=O)=O)cc2)cc1 [CELECOXIB] | 69% | 58% | 50% | – | – | – | 57% | 42% | – | – | – | – |
| Cc1c(C#N)cc(-c2ccc(S(C)(=O)=O)cc2)n1-c1ccc(F)cc1 | 45% | 33% | 5% | > 10 µM | – | – | 36% | – | – | – | – | – |
| Cc1c(/C=N\O)cc(-c2ccc(S(C)(=O)=O)cc2)n1-c1cccc(F)c1 | 45% | 42% | – | > 10 µM | > 22.7 | 0.44 µM | 32% | – | – | – | – | – |
| Cc1c(/C=N\O)cc(-c2ccc(S(C)(=O)=O)cc2)n1-c1ccccc1 | 57% | 53% | 13% | > 10 µM | > 52.6 | 0.19 µM | 27% | – | – | – | – | – |
| Cc1c(C=O)cc(-c2ccc(S(C)(=O)=O)cc2)n1-c1cccc(F)c1 | – | 44% | – | > 10 µM | > 1050 | 0.0095 µM | 39% | – | – | – | – | 8 |
| Cc1c(/C=N\O)cc(-c2ccc(S(C)(=O)=O)cc2)n1-c1ccc(F)c(F)c1 | – | 27% | 10% | > 10 µM | > 62.5 | 0.16 µM | 19% | – | 161 µM | 17.3 µM | 9.3 | – |
| Cc1c(C#N)cc(-c2ccc(S(C)(=O)=O)cc2)n1-c1ccc(F)c(F)c1 | 57% | 38% | 8% | > 10 µM | > 454 | 0.0022 µM | 19% | – | – | – | – | 36 |
| Cc1c(C#N)cc(-c2ccc(S(C)(=O)=O)cc2)n1-c1ccccc1 | 59% | 42% | – | > 10 µM | > 27.8 | 0.36 µM | 28% | – | – | – | – | – |
| Cc1c(/C=N\O)cc(-c2ccc(S(C)(=O)=O)cc2)n1-c1ccc(F)cc1 | 47% | 41% | 2% | > 10 µM | > 27.8 | 0.36 µM | 36% | – | – | – | – | – |
